UPR XBP1 act – activators of adaptive arm of unfolded protein response (XBP1) | 330,000 compounds, 0.33% hits | AID 463104 | activation, % at 20 µM | CHO-XBP1 luciferase reporter, IRE1-XBP1 UPR activation, luminescence; percent of tunicamycin response, DMSO as zero;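 active means versus positive control, 20 µM dose yields 30% or more activation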
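Assay system: CHO-XBP1 luciferase reporter cells; Schedule: 6 h treatment, 37 °C; Detection: glow luminescence from Steady-Glo reagent; Benchmarks: high control tunicamycin 10 µg/mL final, low control DMSO vehicle only.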
TIM10 inh – growth inhibitors of TIM10 yeast strain | S. cerevisiae TIM10 strain growth, BacTiter-Glo luminescence, 24 h | inhibition, % at 10 µM | 330,000 compounds, 1.4% hits | AID 463195;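 active means inhibition of 40% or more at the single tested concentration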;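 further: wild-type TIM10 isogenic control strain grown at permissive 25 °C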
tim10-1 inh – growth inhibitors of tim10-1 mutant yeast | S. cerevisiae tim10-1 ts strain growth, BacTiter-Glo, 24 h | inhibition, % at 20 µM | 330,000 compounds, 2.2% hits | AID 463190;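 active means inhibition of at least 40%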;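 further: mutant grown at 25 °C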
CHOP UPR activ – activators of apoptotic arm of unfolded protein response (CHOP) | 330,000 compounds, 0.34% hits | activation, % at 10 µM | CHO-CHOP luciferase reporter, UPR activation, luminescence; percent of tunicamycin response over DMSO baseline | AID 449763;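 active means at 10 µM dose, activation of 40% or more, normalized to positive control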
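Material: CHO-CHOP cells, stable luciferase reporter of PERK-eIF2a-CHOP signalling; quantity: 500 reporter cells seeded per well; buffer or medium: F12 medium containing 10% fetal bovine serum; compound: one dose, 10 µM in 0.5% DMSO; incubation: 6 h compound treatment, 37 °C; measured by: Steady-Glo luciferase luminescence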
tim23-1 inh – growth inhibitors of tim23-1 mutant yeast; inhibition, % at 20 µM; S. cerevisiae tim23-1 growth, BacTiter-Glo luminescence, 24 h; AID 463212; 330,000 compounds, 1.3% hits;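 active means growth inhibition of the mutant yeast at or above 50%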;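 further: temperature-sensitive mutant grown at 25 °C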
tim23-1 conf – tim23-1 yeast growth inhibition, confirmed | shares compounds with tim23-1 inh | S. cerevisiae tim23-1 growth, BacTiter-Glo luminescence, 24 h | inhibition, % at 20 µM | 4,400 compounds, 83% hits | AID 463218;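 active means inhibition above about 39% in either of two replicate wells at 20 µM, limit read from the data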;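 further: temperature-sensitive tim23-1 mutant grown at 25 °C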
Numbers stand for hits; i = inactive; nt = no result shown. An excerpt weighted towards active compounds, which were near 3.9% of everything screened.

SMILES | UPR XBP1 act | TIM10 inh | tim10-1 inh | CHOP UPR activ | tim23-1 inh | tim23-1 conf
CN(C)c1nc(OCCNC(=O)Nc2ccccc2)nc(N2CCOCC2)n1 | i | i | i | i | i | nt
CCOc1ccc(NC(=O)CN2CCc3cc4c(cc3C2)OCCCO4)cc1OCC | i | i | i | i | i | nt
CC(=O)c1ccc(N2CCN(C(=O)c3ccc(Br)cc3)CC2)c(F)c1 | i | i | i | i | 57 | i
NC(=S)NNc1cccc(Cl)c1 | i | i | i | i | 60 | 61
O=C(CN1CCCC1c1cccs1)N1CCN(S(=O)(=O)c2ccccc2)CC1 (centres undefined) | i | i | i | i | i | nt
Cc1cccc(NS(=O)(=O)c2ccc3c(c2)oc(=O)n3C)c1C | i | i | i | i | 95 | i
COc1cc(OC)cc(C(=O)Nc2ccc(Nc3ccccc3)cc2)c1 | i | i | i | i | 72 | 59
Cc1nc(-c2ccc(F)cc2)c(CC(=O)N2CCN(S(=O)(=O)c3cccc(F)c3)CC2)s1 | i | i | i | i | i | nt
Cc1cccc(NC(=S)N/N=C/c2c[nH]c3ccccc23)c1 | i | i | i | i | 64 | i
FC(F)(F)c1ccccc1NC(=S)Nc1ccccc1 | i | i | i | i | i | nt
O=Cc1cccc(OCc2cccc3ccccc23)c1 | i | i | i | i | 57 | i
Cc1ccc(Nc2c(-c3ccccn3)nc3cc(C)ccn23)cc1 | i | i | i | i | 57 | 50
COc1cc(S(=O)(=O)Nc2ccccc2)ccc1N=Cc1c(C)[nH]n(-c2ccc(C)cc2)c1=O | i | i | i | i | i | nt
COc1ccc(C(C(=O)NC2CCCC2)N(CCO)C(=O)Cn2nnc(-c3ccc(C)o3)n2)cc1OC (centres undefined) | i | i | i | i | i | nt
O=C(Nc1nc2c(F)cccc2s1)c1ccco1 | i | i | i | i | 55 | 54
CSc1nc2ccc(NC(=O)c3ccc(F)c(F)c3)cc2s1 | i | i | i | i | i | nt
CC(=O)NC(c1ccc(C(C)C)cc1)c1ccc2cccnc2c1O (centres undefined) | i | i | i | i | 58 | 60
CC(C)CCN(C(=S)Nc1cccc(C(F)(F)F)c1)C(C)c1ccccn1 (centres undefined) | i | i | i | i | 54 | 54
CSc1nc(N)nc2c1ncn2CC(=O)NCCNc1ccc([N+](=O)[O-])cn1 | i | i | i | i | i | nt
COc1ccc2c(c1)-c1c(ssc1=S)C(C)(C)N2 | i | i | i | i | 53 | 47
COC(=O)c1ccccc1NC(=O)c1ccccc1OC | i | i | i | i | 51 | i
CN(C(=S)NC(=O)c1ccccc1Br)C1CCCCC1 | i | i | i | i | 50 | i
O=C(O)c1ccccc1N=Cc1c(O)n(-c2nccs2)c(=O)c2ccccc12 | i | i | i | i | i | nt
Cc1sc(NC(=O)c2ccco2)nc1-c1ccccc1 | i | i | i | i | 56 | 72
O=c1oc(-c2ccc([N+](=O)[O-])cc2)nc2ccc(O)cc12 | i | i | i | i | 52 | 65
SMILES | UPR XBP1 act | TIM10 inh | tim10-1 inh | CHOP UPR activ | tim23-1 inh | tim23-1 conf
O=C/C=C/c1c(-c2ccccc2)cc2oc3ccccc3cc1-2 | i | i | i | i | 50 | 59
Cc1ccc(OCc2n[nH]c(=S)n2-c2ccc(Cl)cc2)cc1 | i | i | i | i | i | nt
COC(=O)[C@]1(C)CCC[C@@]2(C)C3CC[C@@]4(C)C[C@]3(CCC21)CC(=O)N4C (some centres undefined) | i | i | i | i | i | nt
Cc1ccc(-c2noc(CSc3nnc(Cc4cccs4)n3-c3ccccc3)n2)cc1 | i | i | i | i | i | nt
c1ccc2c(c1)ncc1cccn12 | i | i | i | i | i | nt
CS(=O)(=O)Oc1ccc2c(c1)O/C(=C\c1cccc([N+](=O)[O-])c1)C2=O | i | i | i | i | i | nt
O=Nc1c(-c2c(O)[nH]c3cc(Br)ccc23)[nH]c2ccccc12 | i | i | i | i | 51 | 57
COc1ccc(CN(C(=O)COc2ccccc2)c2ccccc2C(=O)O)cc1 | i | i | i | i | i | nt

Screening results (PubChem BioAssay)
